{
  "source": "ChEMBL document CHEMBL4334471",
  "about": "“Discovery of 1,8-disubstituted-[1,2,3]triazolo[4,5-c]quinoline derivatives as a new class of Hippo signaling pathway inhibitors” (Bioorg Med Chem Lett, 2019)",
  "key": {"[1]": {"molecular_target": "Mitogen-activated protein kinase 11 (Homo sapiens) (UniProt Q15759)", "sequence (Q15759 whole entry)": "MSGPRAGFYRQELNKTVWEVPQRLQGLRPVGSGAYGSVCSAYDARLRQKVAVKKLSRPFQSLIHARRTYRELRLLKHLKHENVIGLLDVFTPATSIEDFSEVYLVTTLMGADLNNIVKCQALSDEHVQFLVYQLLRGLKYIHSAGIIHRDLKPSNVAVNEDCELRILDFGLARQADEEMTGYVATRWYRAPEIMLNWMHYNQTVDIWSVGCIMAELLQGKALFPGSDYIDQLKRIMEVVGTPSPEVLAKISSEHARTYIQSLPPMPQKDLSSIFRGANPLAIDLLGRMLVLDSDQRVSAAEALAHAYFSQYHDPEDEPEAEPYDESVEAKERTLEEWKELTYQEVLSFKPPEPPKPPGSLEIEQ", "assay": "Inhibition of recombinant human full length SAPK2b assessed as residual activity at 10 uM using myelin basic protein as substrate incubated for 40 mins in presence of [gamma33P]ATP by scintillation counting based radiometry assay relative to control"}, "[2]": {"molecular_target": "Protein kinase C beta type (Homo sapiens) (UniProt P05771)", "sequence (P05771 2-671 limits assumed)": "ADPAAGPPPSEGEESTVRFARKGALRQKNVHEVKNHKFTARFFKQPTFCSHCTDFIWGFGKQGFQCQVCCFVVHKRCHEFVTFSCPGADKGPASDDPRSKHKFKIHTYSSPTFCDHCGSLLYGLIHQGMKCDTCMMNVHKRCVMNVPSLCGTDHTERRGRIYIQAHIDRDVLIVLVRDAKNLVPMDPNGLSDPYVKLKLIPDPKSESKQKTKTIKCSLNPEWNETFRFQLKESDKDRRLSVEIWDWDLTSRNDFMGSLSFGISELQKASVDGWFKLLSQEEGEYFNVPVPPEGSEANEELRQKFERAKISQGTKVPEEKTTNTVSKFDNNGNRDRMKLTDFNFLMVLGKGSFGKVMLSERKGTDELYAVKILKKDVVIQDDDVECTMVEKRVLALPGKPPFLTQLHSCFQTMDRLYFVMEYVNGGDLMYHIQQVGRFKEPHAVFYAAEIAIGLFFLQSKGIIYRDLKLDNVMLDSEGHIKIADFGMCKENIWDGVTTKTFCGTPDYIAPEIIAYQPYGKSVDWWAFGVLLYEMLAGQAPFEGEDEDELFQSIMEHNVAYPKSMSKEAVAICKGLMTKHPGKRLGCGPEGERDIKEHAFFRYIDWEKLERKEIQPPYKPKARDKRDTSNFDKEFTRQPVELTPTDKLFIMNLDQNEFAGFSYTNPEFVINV", "assay": "Inhibition of recombinant human PKCbeta2 (2 to end residues) assessed as residual activity at 10 uM using histone H1 as substrate incubated for 40 mins in presence of [gamma33P]ATP by scintillation counting based radiometry assay relative to control"}, "Mus musculus": {"species": "Mus musculus", "assay": "Inhibition of recombinant full length mouse PI3K p110/p85 E545K mutant assessed as residual activity at 10 uM using phosphatidylinositol-4, 5-bisphosphate as substrate incubated for 40 mins in presence of [gamma33P]ATP by scintillation counting based radiometry assay relative to control"}, "[3]": {"molecular_target": "Cytoplasmic tyrosine-protein kinase BMX (Homo sapiens) (UniProt P51813)", "assay": "Inhibition of recombinant full length human BMX assessed as residual activity at 10 uM using poly(Glu, Tyr) 4:1 as substrate incubated for 40 mins in presence of [gamma-33ATP] by scintillation counting based radiometry assay relative to control"}, "[4]": {"molecular_target": "Tyrosine-protein kinase CSK (Homo sapiens) (UniProt P41240)", "assay": "Inhibition of recombinant human CSK assessed as residual activity at 10 uM poly(Glu, Tyr) 4:1 as substrate incubated 40 mins in presence of [gamma-33ATP] by scintillation counting based radiometry assay relative to control"}, "[5]": {"system": "Tyrosine-protein kinase ABL1 (Homo sapiens), P00519 [T315I]", "assay": "Inhibition of human ABL1 T315I mutant (27 to end residues) assessed as residual activity at 10 uM using EAIYAAPFAKKK as substrate incubated for 40 mins in presence of [gamma-33ATP] by scintillation counting based radiometry assay relative to control"}, "[6]": {"molecular_target": "Tyrosine-protein kinase Srms (Homo sapiens) (UniProt Q9H3Y6)", "assay": "Inhibition of recombinant human SRMS assessed as residual activity at 10 uM presence of [gamma33P]ATP by scintillation counting based radiometry assay relative to control"}, "[7]": {"molecular_target": "Serine/threonine-protein kinase 4 (Homo sapiens, UniProt Q13043)", "sequence (Q13043 whole entry)": "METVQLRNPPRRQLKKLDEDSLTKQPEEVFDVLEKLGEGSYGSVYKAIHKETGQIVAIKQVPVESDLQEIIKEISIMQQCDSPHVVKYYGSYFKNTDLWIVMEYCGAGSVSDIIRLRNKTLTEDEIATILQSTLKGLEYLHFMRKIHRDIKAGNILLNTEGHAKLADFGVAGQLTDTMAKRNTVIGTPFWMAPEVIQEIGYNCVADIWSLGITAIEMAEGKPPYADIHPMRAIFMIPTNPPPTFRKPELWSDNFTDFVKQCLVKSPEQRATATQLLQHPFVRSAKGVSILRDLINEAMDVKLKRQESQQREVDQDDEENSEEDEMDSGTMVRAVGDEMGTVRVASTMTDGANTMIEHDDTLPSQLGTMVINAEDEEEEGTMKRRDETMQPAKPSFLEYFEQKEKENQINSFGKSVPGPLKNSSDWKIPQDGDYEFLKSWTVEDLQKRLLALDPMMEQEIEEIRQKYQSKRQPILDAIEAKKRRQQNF", "assay": "Inhibition of recombinant full-length human MST1 assessed as residual activity using KKSRGDYMTMQIG as substrate measured after 40 mins in presence of [gamma33P]ATP by scintillation counting based radiometry assay", "outline": "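Outsourced kinase profiling of MST1 by a commercial service (Eurofins); activity reported as mean ± SEM of 2 replicates.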"}, "[8]": {"molecular_target": "Testis-specific serine/threonine-protein kinase 3 (Homo sapiens) (UniProt Q96PN8)", "sequence (Q96PN8 whole entry)": "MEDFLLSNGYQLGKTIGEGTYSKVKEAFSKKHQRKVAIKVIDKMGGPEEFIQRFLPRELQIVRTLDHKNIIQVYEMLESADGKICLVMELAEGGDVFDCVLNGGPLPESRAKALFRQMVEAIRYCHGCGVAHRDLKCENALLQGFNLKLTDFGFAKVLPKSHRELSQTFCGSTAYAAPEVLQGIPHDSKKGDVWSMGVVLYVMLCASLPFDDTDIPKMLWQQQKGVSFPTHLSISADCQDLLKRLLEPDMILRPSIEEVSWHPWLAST", "assay": "Inhibition of recombinant full-length human TSSK3 assessed as residual activity at 10 uM using AMARAASAAALARRR as substrate incubated for 40 mins in presence of [gamma33P]ATP by scintillation counting based radiometry assay relative to control"}, "[9]": {"molecular_target": "Mitogen-activated protein kinase kinase kinase kinase 1 (Homo sapiens) (UniProt Q92918)", "assay": "Inhibition of human HPK1 (1 to 346 residues) assessed as residual activity at 10 uM using myelin basic protein as substrate after 40 mins by [gamma-33ATP] radiometric assay relative to control"}, "[10]": {"molecular_target": "Tyrosine-protein kinase Lyn (Mus musculus) (UniProt P25911)", "sequence (P25911 whole entry)": "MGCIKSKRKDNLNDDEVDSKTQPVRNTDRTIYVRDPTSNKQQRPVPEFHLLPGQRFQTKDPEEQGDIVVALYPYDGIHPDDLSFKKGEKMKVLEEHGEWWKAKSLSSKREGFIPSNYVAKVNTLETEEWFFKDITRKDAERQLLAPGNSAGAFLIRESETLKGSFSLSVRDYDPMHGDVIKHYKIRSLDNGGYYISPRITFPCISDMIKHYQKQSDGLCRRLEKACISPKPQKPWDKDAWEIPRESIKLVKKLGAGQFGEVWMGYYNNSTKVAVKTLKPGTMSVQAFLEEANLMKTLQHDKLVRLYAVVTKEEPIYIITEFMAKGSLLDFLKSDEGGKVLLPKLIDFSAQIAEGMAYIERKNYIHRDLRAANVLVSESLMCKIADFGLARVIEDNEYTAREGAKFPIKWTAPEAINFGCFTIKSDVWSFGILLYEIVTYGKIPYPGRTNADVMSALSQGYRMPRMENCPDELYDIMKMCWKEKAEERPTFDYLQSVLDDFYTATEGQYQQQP", "assay": "Inhibition of recombinant full length mouse Lyn assessed as residual activity at 10 uM using poly(Glu, Tyr) 4:1 as substrate after 40 mins in presence of [gamma-33ATP] by scintillation counting based radiometry assay relative to control"}, "[11]": {"molecular_target": "Serine/threonine-protein kinase Nek1 (Homo sapiens) (UniProt Q96PY6)", "sequence (Q96PY6 whole entry, the tested form may be a part)": "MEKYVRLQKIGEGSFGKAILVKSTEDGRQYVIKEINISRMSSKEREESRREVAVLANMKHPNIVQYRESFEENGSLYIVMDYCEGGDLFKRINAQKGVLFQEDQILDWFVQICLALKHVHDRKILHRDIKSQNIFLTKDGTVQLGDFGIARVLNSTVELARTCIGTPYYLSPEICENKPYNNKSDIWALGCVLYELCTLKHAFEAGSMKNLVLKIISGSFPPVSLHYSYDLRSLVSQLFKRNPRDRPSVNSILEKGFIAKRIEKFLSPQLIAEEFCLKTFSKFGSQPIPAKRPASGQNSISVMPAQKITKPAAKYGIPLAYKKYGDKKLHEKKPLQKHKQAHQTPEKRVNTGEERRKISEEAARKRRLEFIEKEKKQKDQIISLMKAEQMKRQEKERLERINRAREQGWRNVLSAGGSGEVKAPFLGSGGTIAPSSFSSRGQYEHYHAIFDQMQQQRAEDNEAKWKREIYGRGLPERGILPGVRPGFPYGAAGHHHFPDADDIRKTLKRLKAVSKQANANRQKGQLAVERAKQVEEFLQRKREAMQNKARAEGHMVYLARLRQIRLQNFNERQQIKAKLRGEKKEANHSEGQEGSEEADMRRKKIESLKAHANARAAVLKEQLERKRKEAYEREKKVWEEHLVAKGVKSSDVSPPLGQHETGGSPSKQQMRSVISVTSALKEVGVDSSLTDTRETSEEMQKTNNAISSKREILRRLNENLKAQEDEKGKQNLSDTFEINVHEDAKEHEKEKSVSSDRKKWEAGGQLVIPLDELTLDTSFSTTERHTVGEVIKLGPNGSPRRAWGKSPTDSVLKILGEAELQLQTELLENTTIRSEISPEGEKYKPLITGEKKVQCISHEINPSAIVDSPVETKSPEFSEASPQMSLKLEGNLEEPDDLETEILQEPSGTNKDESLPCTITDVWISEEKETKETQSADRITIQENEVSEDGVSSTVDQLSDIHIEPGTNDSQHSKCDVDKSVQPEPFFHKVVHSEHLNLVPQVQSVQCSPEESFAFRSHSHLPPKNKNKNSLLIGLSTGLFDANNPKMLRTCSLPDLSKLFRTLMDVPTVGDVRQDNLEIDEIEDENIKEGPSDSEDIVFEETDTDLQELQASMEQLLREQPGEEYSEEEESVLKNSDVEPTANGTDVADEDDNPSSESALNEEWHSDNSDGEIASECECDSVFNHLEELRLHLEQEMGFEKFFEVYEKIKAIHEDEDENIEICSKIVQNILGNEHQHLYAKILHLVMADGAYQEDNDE", "assay": "Inhibition of recombinant human NEK1 (1 to 505 residues) assessed as residual activity at 10 uM using RLGRDKYKTLRQI as substrate measured after 40 mins in presence of [gamma33P]ATP by scintillation counting based radiometry assay relative to control"}, "[12]": {"system": "Platelet-derived growth factor receptor alpha (Homo sapiens), P16234 [D842V]", "sequence (P16234 whole entry D842V)": "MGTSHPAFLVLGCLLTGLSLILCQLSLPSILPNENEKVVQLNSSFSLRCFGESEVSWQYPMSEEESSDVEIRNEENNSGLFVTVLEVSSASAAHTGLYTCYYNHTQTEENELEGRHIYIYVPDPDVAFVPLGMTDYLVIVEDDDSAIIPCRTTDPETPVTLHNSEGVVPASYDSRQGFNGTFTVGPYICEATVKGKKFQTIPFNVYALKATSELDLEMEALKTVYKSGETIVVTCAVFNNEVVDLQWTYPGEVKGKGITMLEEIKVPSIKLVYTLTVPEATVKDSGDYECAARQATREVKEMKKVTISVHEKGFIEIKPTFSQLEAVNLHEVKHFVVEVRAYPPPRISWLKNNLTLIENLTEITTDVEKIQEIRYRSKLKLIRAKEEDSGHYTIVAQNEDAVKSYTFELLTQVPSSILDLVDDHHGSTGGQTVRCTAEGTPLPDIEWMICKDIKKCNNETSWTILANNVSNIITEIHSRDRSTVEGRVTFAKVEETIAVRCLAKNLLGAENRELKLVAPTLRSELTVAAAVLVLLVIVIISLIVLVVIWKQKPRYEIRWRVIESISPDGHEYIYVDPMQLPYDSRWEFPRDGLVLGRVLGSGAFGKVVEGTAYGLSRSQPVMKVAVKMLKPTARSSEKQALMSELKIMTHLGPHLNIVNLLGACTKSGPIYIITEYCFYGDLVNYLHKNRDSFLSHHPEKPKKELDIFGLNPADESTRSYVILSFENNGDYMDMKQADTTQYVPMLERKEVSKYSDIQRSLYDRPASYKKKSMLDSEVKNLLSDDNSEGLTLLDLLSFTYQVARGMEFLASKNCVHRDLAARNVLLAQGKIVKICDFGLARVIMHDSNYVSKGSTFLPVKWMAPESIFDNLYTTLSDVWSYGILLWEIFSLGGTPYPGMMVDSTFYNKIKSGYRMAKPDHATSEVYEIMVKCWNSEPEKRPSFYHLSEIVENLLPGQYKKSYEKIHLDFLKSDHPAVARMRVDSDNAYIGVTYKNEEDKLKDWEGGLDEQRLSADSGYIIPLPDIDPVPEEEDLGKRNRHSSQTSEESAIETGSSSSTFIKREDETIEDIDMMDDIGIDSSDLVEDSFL", "assay": "Inhibition of human PDGFRalpha D842V mutant (550 to end residues) assessed as residual activity at 10 uM using poly(Glu, Tyr) 4:1 as substrate measured after 40 mins in presence of [gamma33P]ATP by scintillation counting based radiometry assay relative to control"}, "[13]": {"molecular_target": "Serine/threonine-protein kinase LATS1 (Homo sapiens, UniProt O95835)", "assay": "Binding affinity to recombinant human LATS1 (Q678 to V1130 residues) expressed in bacterial expression system assessed as dissociation constant by Kinomescan method", "outline": "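KINOMEscan competition binding assay. Kinase bound at each concentration of test compound was quantified by qPCR and plotted against log10 compound concentration to derive Kd.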"}, "[14]": {"molecular_target": "Mitogen-activated protein kinase kinase kinase 3 (Homo sapiens) (UniProt Q99759)", "assay": "Inhibition of recombinant full length human MEKK3 assessed as residual activity at 10 uM using myelin basic protein as substrate incubated for 120 mins in presence of [gamma-33ATP by scintillation counting based radiometry assay relative to control"}, "[15]": {"molecular_target": "Proto-oncogene tyrosine-protein kinase Src (Homo sapiens) (UniProt P12931)", "assay": "Inhibition of recombinant human SRC (1 to 530 residues) assessed as residual activity at 10 uM using GGEEEEYFELVKK as substrate incubated for 40 mins in presence of [gamma33P]ATP by scintillation counting based radiometry assay relative to control"}, "[16]": {"molecular_target": "Tyrosine-protein kinase ABL1 (Homo sapiens) (UniProt P00519)", "assay": "Inhibition of human ABL1 (27 to end residues) at 10 uM using EAIYAAPFAKKK as substrate incubated for 40 mins in presence of [gamma-33ATP] by scintillation counting based radiometry assay relative to control", "set-up": "scale not given: the % may be the effect or the level left"}, "[17]": {"molecular_target": "DNA-dependent protein kinase catalytic subunit (Homo sapiens) (UniProt P78527)", "assay": "Inhibition of human DNA-PK assessed as residual activity at 10 uM using GST-cMyc-p53 as substrate measured after 40 mins by fluorescence assay relative to control"}, "[18]": {"molecular_target": "PAS domain-containing serine/threonine-protein kinase (Homo sapiens) (UniProt Q96RG2)", "assay": "Inhibition of recombinant human PASK (995 to end residues) assessed as residual activity at 10 uM using KKLNRTLSFAEPG as substrate measured after 40 mins in presence of [gamma33P]ATP by scintillation counting based radiometry assay relative to control"}, "[19]": {"molecular_target": "Mitogen-activated protein kinase kinase kinase kinase 4 (Homo sapiens) (UniProt O95819)", "assay": "Inhibition of recombinant human MAP4K4 (1 to 328 residues) assessed as residual activity at 10 uM using RLGRDKYKTLRQI as substrate incubated for 40 mins in presence of [gamma-33ATP by scintillation counting based radiometry assay relative to control"}, "[20]": {"molecular_target": "Mitogen-activated protein kinase 13 (Homo sapiens) (UniProt O15264)", "sequence (O15264 whole entry)": "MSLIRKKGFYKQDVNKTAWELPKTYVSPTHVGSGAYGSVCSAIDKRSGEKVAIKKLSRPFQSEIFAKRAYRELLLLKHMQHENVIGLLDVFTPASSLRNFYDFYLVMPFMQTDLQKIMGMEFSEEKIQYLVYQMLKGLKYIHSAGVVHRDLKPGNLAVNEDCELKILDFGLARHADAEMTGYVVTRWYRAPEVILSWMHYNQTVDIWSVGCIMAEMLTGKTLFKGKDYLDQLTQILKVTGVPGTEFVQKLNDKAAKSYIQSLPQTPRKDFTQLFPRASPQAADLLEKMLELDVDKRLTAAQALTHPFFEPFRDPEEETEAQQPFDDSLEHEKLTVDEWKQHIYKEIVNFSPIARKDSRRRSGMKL", "assay": "Inhibition of recombinant human full length SAPK4 assessed as residual activity at 10 uM using myelin basic protein as substrate incubated for 40 mins in presence of [gamma33P]ATP by scintillation counting based radiometry assay relative to control"}},
  "data": [
    {"compound": "C[C@@H](c1ccccc1)n1nnc2cnc3ccc(-c4cnc5[nH]ccc5c4)cc3c21", "values": [
      {"measurement": "Activity", "setting": "[1]", "result": 93, "unit": "%"},
      {"measurement": "Activity", "setting": "[2]", "result": 93, "unit": "%"},
      {"measurement": "Activity", "setting": "Mus musculus", "result": 1, "unit": "%"},
      {"measurement": "Activity", "setting": "[3]", "result": 44, "unit": "%"},
      {"measurement": "Activity", "setting": "[4]", "result": 74, "unit": "%"},
      {"measurement": "Activity", "setting": "[5]", "result": 110, "unit": "%"},
      {"measurement": "Activity", "setting": "[6]", "result": 30, "unit": "%"},
      {"measurement": "IC50", "setting": "[7]", "result": "> 10", "unit": "µM"},
      {"measurement": "Activity", "setting": "[8]", "result": 64, "unit": "%"},
      {"measurement": "Activity", "setting": "[9]", "result": 84, "unit": "%"},
      {"measurement": "Activity", "setting": "[10]", "result": 3, "unit": "%"},
      {"measurement": "Activity", "setting": "[11]", "result": 23, "unit": "%"},
      {"measurement": "Activity", "setting": "[12]", "result": 4, "unit": "%"},
      {"measurement": "Kd", "setting": "[13]", "result": "> 10", "unit": "µM"},
      {"measurement": "Activity", "setting": "[14]", "result": 92, "unit": "%"},
      {"measurement": "Activity", "setting": "[15]", "result": 15, "unit": "%"},
      {"measurement": "Activity", "setting": "[16]", "result": -4, "unit": "%"},
      {"measurement": "Activity", "setting": "[17]", "result": 4, "unit": "%"},
      {"measurement": "Activity", "setting": "[18]", "result": 30, "unit": "%"},
      {"measurement": "Activity", "setting": "[19]", "result": 34, "unit": "%"},
      {"measurement": "Activity", "setting": "[20]", "result": 97, "unit": "%"}
    ]}
  ]
}
